{"source": "paper PMC7253076", "about": "(Cell chemical biology, 2019)", "key": {"[1]": {"test_system": "human stem-cell-derived motor neurons carrying the ALS-causing SOD1^A4V mutation", "assay": "Motor neuron CPA survival assay, SOD1^A4V ALS motor neurons", "conditions": "for maximum efficacy compared with compound 1 / neuroprotection in CPA survival assay / concentrations that completely blocked the effects of CPA treatment: CPA-treated SOD1^A4V motor neurons; for pEC50: Homo sapiens, Neuron, 72 h, read-out: EC50 in motor neuron survival assay"}, "[2]": {"test_system": "JNK pathway", "assay": "Western blots of JNK pathway in CPA-treated motor neurons", "type": "cell-based, mouse", "conditions": "western blot, Fig. S2", "procedure,_shortened": "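Day-6 embryoid bodies from mouse ES cells (HB9::GFP reporter, human SOD1 transgene; RA 1 μM + SAG 0.5 μM) were given CPA 10 μM plus test compound 0.5 μM for 4 h, then lysed in HEPES/Triton/SDS buffer. Immunoblots used phospho-JNK (Thr183/Tyr185), phospho-c-Jun (Ser63), phospho-MKK4 (Ser257), total proteins and cleaved caspase 3 at 1:1000, with GAPDH at 1:3000. Signals normalised to GAPDH, phospho to total, and expressed as % of CPA; n = 2 differentiations; unpaired two-tailed t-tests.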"}, "[3]": {"test_system": "mouse stem cell-derived motor neurons", "conditions": "CPA-treated; ref Thams et al., 2019; cited from earlier work"}, "[4]": {"test_system": "motor neurons differentiated from human induced pluripotent stem cells derived from a healthy patient", "assay": "Motor neuron CPA survival assay, healthy-patient iPSC-derived motor neurons", "type": "cell-based", "conditions": "for rescue of CPA toxicity / neuroprotection: CPA-treated healthy human motor neurons, 72 h; for concentrations toxic to motor neurons in the absence of CPA: without CPA"}}, "note": "pEC50: −log10 of the molar value.", "data": [{"smiles": "CN1CCN(Cc2ccc(-c3cnc4[nH]cc(-c5cccc6[nH]ncc56)c4c3)cc2)CC1", "note": "[7aa, 4-(5-(4-((4-Methylpiperazin-1-yl)methyl)phenyl)-1H-pyrrolo[2,3-b]pyridin-3-yl)-1H-indazole]", "values": [{"measurement": "maximum efficacy compared with compound 1", "setting": "[1]", "result": "greater maximum efficacy than compound 1"}, {"measurement": "pEC50", "setting": "[1]", "result": "> 6.66"}]}, {"smiles": "CN1CCN(Cc2ccc(-c3cnc4[nH]cc(-c5ccccc5)c4c3)cc2)CC1", "note": "[7ac, 5-(4-((4-Methylpiperazin-1-yl)methyl)phenyl)-3-phenyl-1H-pyrrolo[2,3-b]pyridine]", "values": [{"measurement": "maximum efficacy compared with compound 1", "setting": "[1]", "result": "greater maximum efficacy than compound 1"}]}, {"smiles": "CNC(=O)Nc1cccc(-c2c[nH]c3ncc(-c4ccc(CN5CCN(C)CC5)cc4)cc23)c1", "note": "[7ak, 1-Methyl-3-(3-(5-(4-((4-methylpiperazin-1-yl)methyl)phenyl)-1H-pyrrolo[2,3-b]pyridin-3-yl)phenyl)urea]", "values": [{"measurement": "maximum efficacy compared with compound 1", "setting": "[1]", "result": "greater maximum efficacy than compound 1"}]}, {"smiles": "COC(=O)Nc1cccc(-c2c[nH]c3ncc(-c4ccc(CN5CCN(C)CC5)cc4)cc23)c1", "note": "[7al, Methyl (3-(5-(4-((4-methylpiperazin-1-yl)methyl)phenyl)-1H-pyrrolo[2,3-b]pyridin-3-yl)phenyl)carbamate]", "values": [{"measurement": "maximum efficacy compared with compound 1", "setting": "[1]", "result": "greater maximum efficacy than compound 1"}]}, {"smiles": "CNC(=O)Nc1ccc(-c2c[nH]c3ncc(-c4ccc(CN5CCN(C)CC5)cc4)cc23)cc1", "note": "[7am, 1-Methyl-3-(4-(5-(4-((4-methylpiperazin-1-yl)methyl)phenyl)-1H-pyrrolo[2,3-b]pyridin-3-yl)phenyl)urea]", "values": [{"measurement": "maximum efficacy compared with compound 1", "setting": "[1]", "result": "greater maximum efficacy than compound 1"}]}, {"smiles": "CN1CCN(Cc2ccc(-c3cnc4[nH]cc(-c5cccc(NC(=O)NCc6ccco6)c5)c4c3)cc2)CC1", "note": "[7ay, 1-(Furan-2-ylmethyl)-3-(3-(5-(4-((4-methylpiperazin-1-yl)methyl)phenyl)-1H-pyrrolo[2,3-b]pyridin-3-yl)phenyl)urea]", "values": [{"measurement": "neuroprotection in CPA survival assay", "setting": "[1]", "result": "completely ineffective"}]}, {"smiles": "CN1CCN(Cc2ccc(-c3cnc4[nH]cc(-c5cccc6c5oc5ccccc56)c4c3)cc2)CC1", "note": "[7c, 3-(Dibenzo[b,d]furan-4-yl)-5-(4-((4-methylpiperazin-1-yl)methyl)phenyl)-1H-pyrrolo[2,3-b]pyridine]", "values": [{"measurement": "neuroprotection in CPA survival assay", "setting": "[1]", "result": "completely ineffective"}]}, {"smiles": "CN1CCN(Cc2ccc(-c3cnc4[nH]cc(-c5ccc(N)cc5)c4c3)cc2)CC1", "note": "[7e, 4-(5-(4-((4-Methylpiperazin-1-yl)methyl)phenyl)-1H-pyrrolo[2,3-b]pyridin-3-yl)aniline]", "values": [{"measurement": "maximum efficacy compared with compound 1", "setting": "[1]", "result": "greater maximum efficacy than compound 1"}]}, {"smiles": "CN1CCN(Cc2ccc(-c3cnc4[nH]cc(-c5cccc(N)c5)c4c3)cc2)CC1", "note": "[7h, 3-(5-(4-((4-Methylpiperazin-1-yl)methyl)phenyl)-1H-pyrrolo[2,3-b]pyridin-3-yl)aniline]", "values": [{"measurement": "maximum efficacy compared with compound 1", "setting": "[1]", "result": "greater maximum efficacy than compound 1"}, {"measurement": "pEC50", "setting": "[1]", "result": "> 6.66"}]}, {"smiles": "Cc1cc(-c2c[nH]c3ncc(-c4ccc(CN5CCN(C)CC5)cc4)cc23)cnc1N", "note": "[7l, 3-Methyl-5-(5-(4-((4-methylpiperazin-1-yl)methyl)phenyl)-1H-pyrrolo[2,3-b]pyridin-3-yl)pyridin-2-amine]", "values": [{"measurement": "maximum efficacy compared with compound 1", "setting": "[1]", "result": "greater maximum efficacy than compound 1"}, {"measurement": "pEC50", "setting": "[1]", "result": "> 6.66"}]}, {"smiles": "CN1CCN(Cc2ccc(-c3cnc4[nH]cc(-c5ccc(N)nc5)c4c3)cc2)CC1", "note": "[7m, 5-(5-(4-((4-Methylpiperazin-1-yl)methyl)phenyl)-1H-pyrrolo[2,3-b]pyridin-3-yl)pyridin-2-amine]", "values": [{"measurement": "pEC50", "setting": "[1]", "result": "> 6.66"}]}, {"smiles": "CN1CCN(Cc2ccc(-c3cnc4[nH]cc(-c5cccc([N+](=O)[O-])c5)c4c3)cc2)CC1", "note": "[7p, 5-(4-((4-Methylpiperazin-1-yl)methyl)phenyl)-3-(3-nitrophenyl)-1H-pyrrolo[2,3-b]pyridine]", "values": [{"measurement": "maximum efficacy compared with compound 1", "setting": "[1]", "result": "greater maximum efficacy than compound 1"}]}, {"smiles": "CN1CCN(Cc2ccc(-c3cnc4[nH]cc(-c5ccc6[nH]ncc6c5)c4c3)cc2)CC1", "note": "[7v, 5-(5-(4-((4-Methylpiperazin-1-yl)methyl)phenyl)-1H-pyrrolo[2,3-b]pyridin-3-yl)-1H-indazole]", "values": [{"measurement": "maximum efficacy compared with compound 1", "setting": "[1]", "result": "greater maximum efficacy than compound 1"}, {"measurement": "pEC50", "setting": "[1]", "result": "> 6.66"}]}, {"smiles": "CN1CCN(Cc2ccc(-c3cnc4[nH]cc(-c5cccc(F)c5)c4c3)cc2)CC1", "note": "[7y, 3-(3-Fluorophenyl)-5-(4-((4-methylpiperazin-1-yl)methyl)phenyl)-1H-pyrrolo[2,3-b]pyridine]", "values": [{"measurement": "maximum efficacy compared with compound 1", "setting": "[1]", "result": "greater maximum efficacy than compound 1"}]}, {"smiles": "CN1CC2CCC(C1)N2Cc1ccc(-c2cnc3[nH]cc(-c4cccc(Cl)c4)c3c2)cc1", "note": "[12f, 3-(3-Chlorophenyl)-5-(4-((3-methyl-3,8-diazabicyclo[3.2.1]octan-8-yl)methyl)phenyl)-1H-pyrrolo[2,3-b]pyridine]", "values": [{"measurement": "pEC50", "setting": "[1]", "result": 6.96}, {"measurement": "concentrations at which compound was toxic", "setting": "[1]; motor neuron survival assay", "result": "above 0.3 μM"}]}, {"smiles": "OCCN1CCN(Cc2ccc(-c3cnc4[nH]cc(-c5cccc(F)c5)c4c3)cc2)CC1", "note": "[12h, 2-(4-(4-(3-(3-Fluorophenyl)-1H-pyrrolo[2,3-b]pyridin-5-yl)benzyl)piperazin-1-yl)ethan-1-ol]", "values": [{"measurement": "inhibition of JNK pathway components", "setting": "[2]", "result": "effectively inhibit the same JNK pathway components as compound 1"}, {"measurement": "concentrations that completely blocked the effects of CPA treatment", "setting": "[1]", "result": "< 0.3", "unit": "µM"}]}, {"smiles": "O[C@@H]1CCN(Cc2ccc(-c3cnc4[nH]cc(-c5cccc(F)c5)c4c3)cc2)C1", "note": "[12i, (R)-1-(4-(3-(3-Fluorophenyl)-1H-pyrrolo[2,3-b]pyridin-5-yl)benzyl)pyrrolidin-3-ol]", "values": [{"measurement": "inhibition of JNK pathway components", "setting": "[2]", "result": "effectively inhibit the same JNK pathway components as compound 1"}, {"measurement": "concentrations that completely blocked the effects of CPA treatment", "setting": "[1]", "result": "< 0.3", "unit": "µM"}]}, {"smiles": "O[C@@H]1CCN(Cc2ccc(-c3cnc4[nH]cc(-c5cccc(Cl)c5)c4c3)cc2)C1", "note": "[12l, (R)-1-(4-(3-(3-Chlorophenyl)-1H-pyrrolo[2,3-b]pyridin-5-yl)benzyl)pyrrolidin-3-ol]", "values": [{"measurement": "inhibition of JNK pathway components", "setting": "[2]", "result": "effectively inhibit the same JNK pathway components as compound 1"}, {"measurement": "concentrations that completely blocked the effects of CPA treatment", "setting": "[1]", "result": "< 0.3", "unit": "µM"}]}, {"smiles": "Cn1c2ccccc2c2c3c(c4c5ccccc5n(CCC#N)c4c21)CNC3=O", "note": "[Gö6976]", "values": [{"measurement": "protection of motor neurons from ER stress", "setting": "[3]", "result": "protect motor neurons from ER stress"}]}, {"smiles": "Cc1nc(Nc2cnn(C3CCNCC3)c2)nc2c1N(C)C(=O)c1cc3ccccc3cc1N2C", "note": "[HTH 01–015]", "values": [{"measurement": "rescue of CPA toxicity / neuroprotection", "setting": "[4]", "result": "did not rescue CPA toxicity"}, {"measurement": "concentrations toxic to motor neurons in the absence of CPA", "setting": "[4]", "result": "above 2 μM"}]}, {"smiles": "COC(=O)[C@@]1(O)C[C@H]2O[C@]1(C)n1c3ccccc3c3c4c(c5c6ccccc6n2c5c31)C(=O)NC4", "note": "[K252a]", "values": [{"measurement": "protection of motor neurons from ER stress", "setting": "[3]", "result": "protect motor neurons from ER stress"}]}, {"smiles": "Nc1ccc(-c2cnc(N)c(-c3ccc(Cl)cc3)c2)cn1", "note": "[PF-6260933]", "values": [{"measurement": "rescue of CPA toxicity / neuroprotection", "setting": "[4]", "result": "neuroprotective"}]}, {"smiles": "CCC(=O)Nc1cccc(Oc2nc(Nc3ccc(N4CCN(C)CC4)cc3OC)ncc2Cl)c1", "note": "[WZ4003]", "values": [{"measurement": "rescue of CPA toxicity / neuroprotection", "setting": "[4]", "result": "did not rescue CPA toxicity"}, {"measurement": "concentrations toxic to motor neurons in the absence of CPA", "setting": "[4]", "result": "above 2 μM"}]}, {"smiles": "O=C1Cc2c([nH]c3ccc([N+](=O)[O-])cc23)-c2ccccc2N1", "note": "[alsterpaullone]", "values": [{"measurement": "rescue of CPA toxicity / neuroprotection", "setting": "[4]", "result": "more potent than kenpaullone"}]}, {"smiles": "O=C1Cc2c([nH]c3ccc(Br)cc23)-c2ccccc2N1", "note": "[kenpaullone]", "values": [{"measurement": "protection of motor neurons from ER stress", "setting": "[3]", "result": "protect motor neurons from ER stress"}]}]}
